Data published in paper PMC6957258 (Bioorganic & medicinal chemistry, 2013).
Where two headings read alike, the source gives them in different places.

Experiments:
human TRPV1 [1] = target: T1, human TRPV1 (Homo sapiens, UniProt Q8NER1); assay: FLIPR antagonism of capsaicin; type: cell-based
[2] = tested on: CCI-induced cold allodynia (neuropathic pain model); settings: rat, po; cited from earlier work
[3] = tested on: capsaicin-induced hypothermia; settings: mice; cited from earlier work
human TRPV1 [4] = target: T1, human TRPV1; assay: FLIPR antagonism of pH activation, hTRPV1 in CHO cells; type: cell-based; settings: read-out: IC50 [pH], inhibition of pH activation
[5] = tested on: capsaicin-induced hypothermia; assay: Capsaicin-induced hypothermia in mice; type: in vivo; settings: for inhibition of the effect of capsaicin on body temperature: 0.3 mg/Kg po 15 min before capsaicin 3 mg/Kg ip
Summary of the method: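 Mice, n = 5 per group. Body temperature (°C) was recorded after capsaicin challenge, with readings taken up to 60 min. Data are given as mean ± SEM and compared with vehicle-treated animals, with significance at p < 0.05.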

T1 sequence (Q8NER1 whole entry): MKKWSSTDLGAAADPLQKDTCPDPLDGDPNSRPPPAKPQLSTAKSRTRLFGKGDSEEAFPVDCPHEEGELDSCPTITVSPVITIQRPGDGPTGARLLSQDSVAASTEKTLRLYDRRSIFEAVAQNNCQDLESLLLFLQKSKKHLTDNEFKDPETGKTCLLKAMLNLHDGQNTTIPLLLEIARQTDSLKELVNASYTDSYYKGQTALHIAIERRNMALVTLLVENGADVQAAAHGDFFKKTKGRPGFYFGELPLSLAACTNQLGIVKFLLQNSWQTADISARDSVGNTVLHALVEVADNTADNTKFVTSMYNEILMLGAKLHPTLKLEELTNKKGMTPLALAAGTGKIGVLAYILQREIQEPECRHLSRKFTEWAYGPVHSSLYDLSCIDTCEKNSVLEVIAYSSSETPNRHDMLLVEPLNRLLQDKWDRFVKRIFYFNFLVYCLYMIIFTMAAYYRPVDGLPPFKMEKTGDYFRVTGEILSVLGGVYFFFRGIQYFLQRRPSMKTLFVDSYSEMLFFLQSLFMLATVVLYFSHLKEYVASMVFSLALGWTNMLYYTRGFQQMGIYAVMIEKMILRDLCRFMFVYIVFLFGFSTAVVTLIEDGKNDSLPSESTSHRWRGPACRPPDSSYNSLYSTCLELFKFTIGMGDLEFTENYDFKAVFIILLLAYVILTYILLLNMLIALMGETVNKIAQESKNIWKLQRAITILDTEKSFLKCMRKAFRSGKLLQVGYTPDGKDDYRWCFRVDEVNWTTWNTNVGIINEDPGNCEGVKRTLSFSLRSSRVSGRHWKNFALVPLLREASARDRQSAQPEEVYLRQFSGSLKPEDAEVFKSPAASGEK

| Structure (SMILES) | IC50 (human TRPV1 [4]) [µM] | also measured |
| --- | --- | --- |
| CC1CCN(c2nc(C(F)(F)F)ccc2CNC(=O)[C@@H](C)c2ccc(NS(C)(=O)=O)c(F)c2)CC1 [compound 2] |  | fold better than prototype 1 for CAP antagonism (human TRPV1 [1]; ratio versus 1): approximately 100 fold; ED50 anti-allodynic efficacy [2]: 0.9 mg/kg; effect on capsaicin-induced hypothermia [3]: blocked capsaicin-induced hypothermia |
| CC(C(=O)NCc1ccc(C(F)(F)F)nc1SCC(F)(F)F)c1ccc(NS(C)(=O)=O)c(F)c1 (centres unmarked) [compound 11, 2-(3-Fluoro-4-(methylsulfonamido)phenyl)-N-((2-(2,2,2-trifluoroethylthio)-6-(trifluoromethyl)pyridin-3-yl)methyl) propanamide] | > 1 |  |
| CC(C(=O)NCc1ccc(C(F)(F)F)nc1SCCC(=O)N1CCCC1)c1ccc(NS(C)(=O)=O)c(F)c1 (centres unmarked) [compound 22, 2-(3-Fluoro-4-(methylsulfonamido)phenyl)-N-((2-(3-oxo-3-(pyrrolidin-1-yl)propylthio)-6-(trifluoromethyl)pyridin-3-yl)methyl)propanamide] | > 1 |  |
| C[C@H](C(=O)NCc1ccc(C(C)(C)C)cc1)c1ccc(NS(C)(=O)=O)c(F)c1 [compound 1] |  | ED50 anti-allodynic efficacy [2]: 26.6 mg/kg |
| CC(C(=O)NCc1ccc(C(F)(F)F)nc1S(=O)(=O)C1CCCCC1)c1ccc(NS(C)(=O)=O)c(F)c1 (centres unmarked) [compound 26, N-((2-(Cyclohexylsulfonyl)-6-(trifluoromethyl)pyridin-3-yl)methyl)-2-(3-fluoro-4-(methylsulfonamido)phenyl)propanamide] | > 1 |  |
| CC(C(=O)NCc1ccc(C(F)(F)F)nc1SC1CCCCC1C)c1ccc(NS(C)(=O)=O)c(F)c1 (centres unmarked) [compound 28, 2-(3-Fluoro-4-(methylsulfonamido)phenyl)-N-((2-(2-methylcyclohexylthio)-6-(trifluoromethyl)pyridin-3-yl)methyl)propanamide] | > 1 |  |
| CC(C(=O)NCc1ccc(C(F)(F)F)nc1SCc1cccs1)c1ccc(NS(C)(=O)=O)c(F)c1 (centres unmarked) [compound 38, 2-(3-Fluoro-4-(methylsulfonamido)phenyl)-N-((2-(thiophen-2-ylmethylthio)-6-(trifluoromethyl)pyridin-3-yl)methyl)propanamide] | > 1 |  |
| C[C@@H](C(=O)NCc1ccc(C(F)(F)F)nc1SC1CCCCC1)c1ccc(NS(C)(=O)=O)c(F)c1 [24R, (R)-N-((2-(Cyclohexylthio)-6-(trifluoromethyl)pyridin-3-yl)methyl)-2-(3-fluoro-4-(methylsulfonamido)phenyl)propanamide] | > 1 |  |
| CC(C(=O)NCc1ccc(C(F)(F)F)nc1[S+]([O-])C1CCCCC1)c1ccc(NS(C)(=O)=O)c(F)c1 (centres unmarked) [compound 25, N-((2-(Cyclohexylsulfinyl)-6-(trifluoromethyl)pyridin-3-yl)methyl)-2-(3-fluoro-4-(methylsulfonamido)phenyl)propanamide] | > 1 |  |
| CCC1CCC(Sc2nc(C(F)(F)F)ccc2CNC(=O)C(C)c2ccc(NS(C)(=O)=O)c(F)c2)CC1 (centres unmarked) [compound 29, N-((2-(4-Ethylcyclohexylthio)-6-(trifluoromethyl)pyridin-3-yl)methyl)-2-(3-fluoro-4-(methylsulfonamido)phenyl)propanamide] | > 1 |  |
| CC(C(=O)NCc1ccc(C(F)(F)F)nc1SCc1ccco1)c1ccc(NS(C)(=O)=O)c(F)c1 (centres unmarked) [compound 37, 2-(3-Fluoro-4-(methylsulfonamido)phenyl)-N-((2-(furan-2-ylmethylthio)-6-(trifluoromethyl)pyridin-3-yl)methyl)propanamide] | > 1 |  |
| CC(C)C[C@H](CN)CC(=O)O [pregabalin] |  | ED50 anti-allodynic efficacy [2]: 42.2 mg/kg |
| CC(C(=O)NCc1ccc(C(F)(F)F)nc1SCC1CCCCC1)c1ccc(NS(C)(=O)=O)c(F)c1 (centres unmarked) [compound 31, N-((2-(Cyclohexylmethylthio)-6-(trifluoromethyl)pyridin-3-yl)methyl)-2-(3-fluoro-4-(methylsulfonamido)phenyl)propanamide] |  | fold less potent than 24 (human TRPV1 [1]; ratio of Ki(CAP) versus 24): 2.5 fold |
| CC(C(=O)NCc1ccc(C(F)(F)F)nc1SCCC(=O)O)c1ccc(NS(C)(=O)=O)c(F)c1 (centres unmarked) [compound 20, 3-(3-((2-(3-Fluoro-4-(methylsulfonamido)phenyl)propanamido)methyl)-6-(trifluoromethyl)pyridin-2-ylthio) propanoic acid] | > 1 |  |
| CC(C(=O)NCc1ccc(C(F)(F)F)nc1SC1CCCC1)c1ccc(NS(C)(=O)=O)c(F)c1 (centres unmarked) [compound 23, N-((2-(Cyclopentylthio)-6-(trifluoromethyl)pyridin-3-yl)methyl)-2-(3-fluoro-4-(methylsulfonamido)phenyl)propanamide] | > 1 |  |
| C[C@H](C(=O)NCc1ccc(C(F)(F)F)nc1SC1CCCCC1)c1ccc(NS(C)(=O)=O)c(F)c1 [24S, (S)-N-((2-(Cyclohexylthio)-6-(trifluoromethyl)pyridin-3-yl)methyl)-2-(3-fluoro-4-(methylsulfonamido)phenyl)propanamide] |  | effect on capsaicin-induced hypothermia [5]: blocked capsaicin-induced hypothermia; inhibition of the effect of capsaicin on body temperature ([5]; at 15 min): partial inhibition; inhibition of the effect of capsaicin on body temperature ([5]; at 30 min): completely inhibited |
